Assay results taken from publication PMC2934894 (Biochemical pharmacology, 2010).
Read-outs that look alike come from different tables or passages of the source.

Key:
ERα + ERβ = test: HEK293 ERE-luciferase reporter assay, ERα + ERβ; format: cell-based
Summary of the method: (§1)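 HEK293 cells were batch-transfected per well with 2.5 ng of each ER (ERα alone or ERα + ERβ) plus 50 ng tk-ERE-luc. After 48 h expression, cells were exposed to ligands for 24 h and lysed. Firefly luciferase luminescence was measured and normalized to β-galactosidase luminescence in the same well.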

ERα [1] = biological target: T1, ERα (Homo sapiens, UniProt P03372); test: Fluorescence Polarization Competition Binding Assay, ERα; details: read-out: Ki for binding to ERα; correlated from IC50, FP competition
Summary of the method: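 Competitive fluorescence polarization used purified ERα from a commercial kit. Compound was tenfold serially diluted in screening buffer (down to 10 pM final), DMSO below 1%. It was mixed with ERα (15 nM final) and Fluormone tracer (1 nM final). Incubation was 2 h in the dark at room temperature, then polarization was read in glass tubes.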

ERβ [2] = biological target: T2, ERβ (Homo sapiens, UniProt Q92731); test: Fluorescence Polarization Competition Binding Assay, ERβ
ERα/α homodimer = biological target: T3, ERα/α homodimer (Homo sapiens, UniProt P03372); test: BRET assay, ERα/α homodimerization in transfected HEK293 cells; format: cell-based; details: 100 μM purified compound
T3 sequence (P03372 1-595) 1: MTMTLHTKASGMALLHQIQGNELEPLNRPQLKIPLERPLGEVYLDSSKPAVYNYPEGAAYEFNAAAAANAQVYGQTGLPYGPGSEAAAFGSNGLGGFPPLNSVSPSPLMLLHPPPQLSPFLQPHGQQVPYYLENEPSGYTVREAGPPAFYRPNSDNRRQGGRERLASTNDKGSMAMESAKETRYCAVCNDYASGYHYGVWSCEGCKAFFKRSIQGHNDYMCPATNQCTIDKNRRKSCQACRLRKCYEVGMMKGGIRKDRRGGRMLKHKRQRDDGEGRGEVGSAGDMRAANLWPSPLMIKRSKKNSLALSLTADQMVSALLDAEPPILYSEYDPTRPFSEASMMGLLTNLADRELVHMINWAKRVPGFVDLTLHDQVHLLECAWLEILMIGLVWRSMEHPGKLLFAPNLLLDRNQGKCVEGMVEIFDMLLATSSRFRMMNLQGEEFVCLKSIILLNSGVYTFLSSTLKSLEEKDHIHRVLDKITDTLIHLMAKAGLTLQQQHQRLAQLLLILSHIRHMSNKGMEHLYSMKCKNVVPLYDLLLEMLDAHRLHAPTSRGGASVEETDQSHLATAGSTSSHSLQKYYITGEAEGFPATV
T3 sequence (P03372 1-595) 2: T3 sequence (P03372 1-595) 1
Summary of the method: (§2)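 HEK293 cells batch-transfected in phenol red free DMEM + 5% SFS with fusion pairs: ERα-RLuc + ERα-YFP (α/α), RLuc-ERβ + YFP-ERβ (β/β) or ERα-RLuc + YFP-ERβ (α/β). RLuc-only cells were included for the correction factor. After 24 h, cells were trypsinized and replated at 10,000/well in PBS. Compound was applied for 1 h, then coelenterazine h was added. Emission was read at 470/530 nm; BRET ratio; triplicates; E2 positive, DMSO negative control.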

ERα [3] = biological target: T1, ERα; test: HEK293 ERE-luciferase reporter assay, ERα alone; format: cell-based; details: HEK293, 24 hours with ligand, 10 μM and 100 μM
Summary of the method: as §1

HC11 cells [4] = test: MTT assay for cellular metabolic activity, HC11; format: cell-based, mouse; details: inhibition retained in the presence of ICI 182,780
ERβ [5] = biological target: T2, ERβ; test: HEK293 ERE-luciferase reporter assay, ERβ alone; format: cell-based; details: HEK293, 24 hours with ligand, 10 μM and 100 μM
PC3 cells [6] = test: MTT assay for cellular metabolic activity, PC3; format: cell-based, human; details: inhibition retained in the presence of ICI 182,780
PC3 cells [7] = details: vs DMSO
ERα/β heterodimer = ERα/β heterodimer (Homo sapiens, UniProt P03372+Q92731); test: BRET assay, ERα/β heterodimerization in transfected HEK293 cells; format: cell-based; details: 1 hour
Summary of the method: as §2

HC11 cells [8] = details: HC11, 10 μM synthetic compound, vs DMSO, p= 0.06
ERβ/β homodimer = ERβ/β homodimer (Homo sapiens, UniProt Q92731); test: BRET assay, ERβ/β homodimerization in transfected HEK293 cells; format: cell-based; details: 100 μM purified compound
Summary of the method: as §2

T2 sequence (Q92731 whole entry): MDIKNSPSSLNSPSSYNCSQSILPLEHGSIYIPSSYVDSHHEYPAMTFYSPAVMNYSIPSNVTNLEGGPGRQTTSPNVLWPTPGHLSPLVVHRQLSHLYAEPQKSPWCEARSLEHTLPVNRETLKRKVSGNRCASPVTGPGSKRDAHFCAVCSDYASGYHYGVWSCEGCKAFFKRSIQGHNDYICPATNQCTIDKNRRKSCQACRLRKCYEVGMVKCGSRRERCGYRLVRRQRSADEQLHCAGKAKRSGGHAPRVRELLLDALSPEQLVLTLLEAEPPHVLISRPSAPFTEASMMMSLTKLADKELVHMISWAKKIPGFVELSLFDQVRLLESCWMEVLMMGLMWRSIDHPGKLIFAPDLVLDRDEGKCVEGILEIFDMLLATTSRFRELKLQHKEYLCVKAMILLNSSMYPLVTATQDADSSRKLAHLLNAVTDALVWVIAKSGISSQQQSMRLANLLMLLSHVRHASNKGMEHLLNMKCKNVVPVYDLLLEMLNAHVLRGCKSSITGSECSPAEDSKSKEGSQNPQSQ
Chain of ERα/β heterodimer (Q92731 whole entry, one chain of several): as the sequence (Q92731 whole entry) above
Chain of ERβ/β homodimer (Q92731 whole entry): as above
Chain of ERβ/β homodimer (Q92731 whole entry): as above

effect on actinopolymorphol A-dependent reporter activity (ERα + ERβ; in the presence of ERα + ERβ, HEK293 ERE-luciferase)	Compound	Ki (ERα [1])	binding affinity for ERβ over ERα (ERβ [2]; FP competition binding, ERβ vs ERα)	Ki (ERβ [2]; read-out: Ki for binding to ERβ, correlated from IC50, FP competition)	induction of ERα/α homodimer (BRET ratio) (ERα/α homodimer)	transcriptional activity of ERα alone (ERE-luciferase) (ERα [3])	cell proliferation (MTT metabolic activity) (HC11 cells [4])	transcriptional activity of ERβ alone (ERE-luciferase) (ERβ [5])	cell proliferation (MTT metabolic activity) (PC3 cells [6])	cell number (PC3 cells [7]; PC3, 10 μM synthetic compound, p= 0.03)	cell number (PC3 cells [7]; PC3, 100 μM synthetic compound, p=0.002)	induction for ERα/β heterodimers (BRET ratio) (ERα/β heterodimer; 10 μM purified compound)	increase in ERα/β heterodimerization (BRET ratio) (ERα/β heterodimer; 100 μM purified compound)	cell number (HC11 cells [8])	transcriptional activity of ERα + ERβ (ERE-luciferase) (ERα + ERβ; HEK293, 24 hours with ligand, 10 μM and 100 μM)	induction of ERβ/β homodimer (BRET ratio) (ERβ/β homodimer)
completely abrogated	C[C@]12CC[C@@H]3c4ccc(O)cc4C[C@@H](CCCCCCCCC[S+]([O-])CCCC(F)(F)C(F)(F)F)[C@H]3[C@@H]1CC[C@@H]2O (stereo partly shown) [ICI 182,780, reference compound]	–	–	–	–	–	–	–	–	–	–	–	–	–	–	–
–	actinopolymorphol A	6.2 µM	~2 fold	4.3 µM	less than 1.5 fold	not able to activate	inhibited	found to activate	inhibited	statistically significant decreases	statistically significant decreases	3 fold	5 fold	statistically non-significant decrease	found to activate	less than 1.5 fold
